Experimental data as given in ChEMBL document CHEMBL1926668, “Triazine-based vanilloid 1 receptor open channel blockers: design, synthesis, evaluation, and SAR analysis” (J Med Chem, 2011).
pIC50: −log10 of the molar value. Active and inactive are the calls of the source. The calls are words filed in the database; no cut-off is given here.

Tests used:
[1] = target: Transient receptor potential cation channel subfamily V member 1 (Rattus norvegicus, UniProt O35433); assay: Antagonist activity at rat TRPV1 expressed in Xenopus laevis oocytes assessed as blockage of capsaicin-induced current at holding potential -60 mV by two-microelectrode voltage -clamp amplifier; assay type: functional, cell-based, Oocyte
[2] = target: Transient receptor potential cation channel subfamily V member 1 (Rattus norvegicus) (UniProt O35433); assay: Antagonist activity at rat TRPV1 expressed in Xenopus laevis oocytes assessed as blockage of capsaicin-induced current at holding potential -60 mV at 10 uM by two-microelectrode voltage -clamp amplifier; assay type: functional, cell-based; set-up: scale not given: the % may be the effect or the level left; settings: Oocyte
[3] = target: Transient receptor potential cation channel subfamily V member 1 (Rattus norvegicus) (UniProt O35433); assay: Agonist activity at rat TRPV1 expressed in Xenopus laevis oocytes assessed as stimulation of capsaicin-induced current at holding potential -60 mV at 10 uM by two-microelectrode voltage -clamp amplifier; assay type: functional, cell-based; settings: Oocyte
Summary of the method: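 Rat TRPV1-expressing Xenopus oocytes under two-electrode voltage clamp at -60 mV in Mg2+ Ringer's buffer, 20 C. Compound at 10 μM applied without capsaicin, and the inward current it activated was recorded.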

[4] = Antagonist activity at NMDAR; assay type: functional
[5] = Antagonist activity at TRPM8 at 1 uM; assay type: functional; set-up: scale not given: the % may be the effect or the level left
[6] = Antagonist activity at NMDAR at 10 uM; assay type: functional; set-up: scale not given: the % may be the effect or the level left
[7] = target: Transient receptor potential cation channel subfamily V member 1 (Rattus norvegicus) (UniProt O35433); assay: Antagonist activity at rat TRPV1 expressed in Xenopus laevis oocytes assessed as blockage of capsaicin-induced current at depolarizing membrane potential and 10 uM by two-microelectrode voltage -clamp amplifier; assay type: functional, cell-based; settings: Oocyte
Summary of the method: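 Voltage-dependence protocol in rat TRPV1 oocytes, Mg2+ Ringer's, 20 C. Currents were evoked by 10 μM capsaicin with a linear ramp from -60 to +60 mV over 5 s (25 mV/s), with or without 10 μM compound. Leak current measured without agonist was subtracted. Fractional block was plotted against voltage and fitted to the Woodhull model.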

[8] = Antagonist activity at TRPM8; assay type: functional
[9] = target: Transient receptor potential cation channel subfamily V member 1 (Rattus norvegicus) (UniProt O35433); assay: Competitive inhibition of rat TRPV1 expressed in Xenopus laevis oocytes; assay type: cell-based; settings: Oocyte
[10] = target: Transient receptor potential cation channel subfamily V member 1 (Rattus norvegicus) (UniProt O35433); assay: Antagonist activity at rat TRPV1 expressed in Xenopus laevis oocytes assessed as blockage of capsaicin-induced current at negative membrane potentials and 10 uM by two-microelectrode voltage -clamp amplifier; settings: Oocyte
[11] = Antagonist activity at TRPM8 at 10 uM; assay type: functional; set-up: scale not given: the % may be the effect or the level left
[12] = Selectivity ratio of IC50 for NMDAR to IC50 for rat TRVP1
[13] = Selectivity ratio of IC50 for TRPM8 to IC50 for rat TRVP1
[14] = Antagonist activity at NMDAR at 1 uM; assay type: functional; set-up: scale not given: the % may be the effect or the level left

Transient receptor potential cation channel subfamily V member 1, sequence (O35433 whole entry): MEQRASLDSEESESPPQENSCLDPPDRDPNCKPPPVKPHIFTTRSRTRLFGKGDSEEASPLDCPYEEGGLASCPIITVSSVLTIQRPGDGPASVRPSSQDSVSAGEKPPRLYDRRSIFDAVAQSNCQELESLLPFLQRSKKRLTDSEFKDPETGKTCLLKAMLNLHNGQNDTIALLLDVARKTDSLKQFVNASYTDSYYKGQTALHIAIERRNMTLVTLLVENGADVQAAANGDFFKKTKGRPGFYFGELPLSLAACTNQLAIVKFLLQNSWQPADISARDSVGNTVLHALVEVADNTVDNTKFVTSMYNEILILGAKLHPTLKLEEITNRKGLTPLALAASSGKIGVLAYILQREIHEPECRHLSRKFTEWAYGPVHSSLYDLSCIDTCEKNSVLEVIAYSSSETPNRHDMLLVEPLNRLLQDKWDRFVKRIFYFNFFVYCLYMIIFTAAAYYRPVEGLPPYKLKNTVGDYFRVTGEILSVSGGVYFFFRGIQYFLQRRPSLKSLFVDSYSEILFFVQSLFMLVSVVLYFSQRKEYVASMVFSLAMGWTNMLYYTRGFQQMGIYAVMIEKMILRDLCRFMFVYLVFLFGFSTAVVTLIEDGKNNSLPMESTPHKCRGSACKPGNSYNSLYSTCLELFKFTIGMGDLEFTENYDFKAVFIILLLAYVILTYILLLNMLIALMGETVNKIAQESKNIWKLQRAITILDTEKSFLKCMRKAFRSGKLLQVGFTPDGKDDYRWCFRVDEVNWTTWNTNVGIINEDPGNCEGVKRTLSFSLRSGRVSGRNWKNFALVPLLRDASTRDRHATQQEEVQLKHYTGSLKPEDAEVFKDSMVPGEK
Transient receptor potential cation channel subfamily V member 1 (Rattus norvegicus), sequence (O35433 whole entry): as above

SMILES | pIC50 [1] | also measured
CN(C)CCCNc1nc(NCCC2=CCCCC2)nc(NCCC2=CCCCC2)n1 | 3.66 | –
COC(=O)c1ccc(CNc2nc(NCCCN(C)C)nc(NCc3ccc(C(=O)OC)cc3)n2)cc1 | 4.16 | –
CN1CCCC1CCN1CC(=O)N(CCc2ccccc2)C(CC(=O)N(CCc2ccc(Cl)cc2Cl)CC(N)=O)C1=O (configuration not stated) | – | Activity [2]: 28%
CN1CCCC1CCN1CC(=O)N(CCc2ccc(Cl)cc2Cl)C(CC(=O)N(CCc2ccc(Cl)cc2Cl)CC(N)=O)C1=O (configuration not stated) | – | Activity [2]: 3%
CN1CCCC1CCNCC(=O)N(CCc1ccc(Cl)cc1Cl)CC(=O)N(CCc1ccc(Cl)cc1Cl)CC(N)=O (configuration not stated) | – | Activity [2]: 99%
CN(C)CCCNCC(=O)N(CCc1ccc(Cl)cc1)CC(=O)N(CCc1ccc(Cl)cc1)CC(N)=O | – | Activity [2]: 45%
CN(C)CCN1CCN(c2nc(NCCc3ccc(F)cc3)nc(NCCc3ccc(F)cc3)n2)CC1 | 4.73 | Activity [3]: Active
CN(C)CCOCCNc1nc(NCCc2ccc(F)cc2)nc(NCCc2ccc(F)cc2)n1 | 5.15 | –
N=C(N)NCCCCN(CC(N)=O)C(=O)CC1C(=O)N(CCc2ccc(Cl)cc2)CC(=O)N1CCc1ccc(Cl)cc1 (configuration not stated) | – | Activity [2]: 55%
CN1CCCC1CCN(CC(N)=O)C(=O)CC1C(=O)N(CCc2ccc(Cl)cc2Cl)CC(=O)N1CCc1ccc(Cl)cc1Cl (configuration not stated) | – | Activity [2]: 40%
N=C(N)NCCCCN(CC(N)=O)C(=O)CC1C(=O)N(CCc2ccc(Cl)cc2Cl)CC(=O)N1CCc1ccc(Cl)cc1Cl (configuration not stated) | – | Activity [2]: 30%
CN(C)CCNc1nc(NCCc2ccc(Cl)cc2)nc(NCCc2ccc(Cl)cc2)n1 | 5.17 | –
CN(C)CCCNc1nc(N2CCN(C(c3ccc(F)cc3)c3ccc(F)cc3)CC2)nc(N2CCN(C(c3ccc(F)cc3)c3ccc(F)cc3)CC2)n1 | 4.25 | –
NC(=O)CN(CCc1ccc(Cl)cc1Cl)C(=O)CN(CCc1ccc(Cl)cc1Cl)C(=O)CNCCCO | – | Activity [2]: 32%
CN(C)CCCNc1nc(NCc2ccc(C(=O)O)cc2)nc(NCc2ccc(C(=O)O)cc2)n1 | 3.75 | –
CCCCNCC(=O)N(CCc1ccc(Cl)cc1Cl)CC(=O)N(CCc1ccc(Cl)cc1Cl)CC(N)=O | – | Activity [2]: 34%
CN1CCC(N2CCN(c3nc(NCCc4ccc(F)cc4)nc(NCCc4ccc(F)cc4)n3)CC2)CC1 | 4.15 | –
CN(C)CCCNCC(=O)N(CCc1ccc(Cl)cc1Cl)CC(=O)N(CCc1ccc(Cl)cc1Cl)CC(N)=O | – | Activity [2]: 55%
CCN(CC)CCCNCC(=O)N(CCc1ccc(Cl)cc1Cl)CC(=O)N(CCc1ccc(Cl)cc1Cl)CC(N)=O | – | Activity [2]: 99%
CN(C)CCCNc1nc(N2CCc3c([nH]c4ccccc34)C2)nc(N2CCc3c([nH]c4ccccc34)C2)n1 | 5.15 | –
CCCCNc1nc(NCc2ccc(C(=O)O)cc2)nc(NCc2ccc(C(=O)O)cc2)n1 | 3.64 | –
CCN(CC)CCCN1CC(=O)N(CCc2ccc(Cl)cc2Cl)C(CC(=O)N(CCc2ccc(Cl)cc2Cl)CC(N)=O)C1=O (configuration not stated) | – | Activity [2]: 3%

Further lines, with some results ahead:

pIC50 [1] | SMILES | also measured
5.51 | CN(C)CCCNc1nc(NCc2ccc(F)cc2)nc(NCc2ccc(F)cc2)n1 | –
5.48 | CN(C)CCCNc1nc(NCc2ccc(F)cc2F)nc(NCc2ccc(F)cc2F)n1 | –
6.02 | NCCN1CCN(c2nc(NCCc3ccc(Cl)cc3)nc(NCCc3ccc(Cl)cc3)n2)CC1 | –
5.21 | CN(C)CCCOc1nc(NCCc2ccc(F)cc2)nc(NCCc2ccc(F)cc2)n1 | –
6.35 | CN(C)CCCNc1nc(NCCc2ccccc2F)nc(NCCc2ccccc2F)n1 | –
5.92 | CN(C)CCCNc1nc(NCCc2ccc(Cl)cc2Cl)nc(NCCc2ccc(Cl)cc2Cl)n1 | –
5.63 | CN(C)CCCNc1nc(NCCc2c[nH]c3ccccc23)nc(NCCc2c[nH]c3ccccc23)n1 | –
5.58 | CN(C)CCCNc1nc(NCc2ccc(Cl)cc2)nc(NCc2ccc(Cl)cc2)n1 | –
6.01 | COc1ccc(CCNc2nc(NCCCN(C)C)nc(NCCc3ccc(OC)cc3)n2)cc1 | –
6.30 | CN(C)CCCNc1nc(NCCc2ccc(Cl)cc2)nc(NCCc2ccc(Cl)cc2)n1 | Activity [3]: Active
6.52 | CN(C)CCCNc1nc(NCCc2cccc(F)c2)nc(NCCc2cccc(F)c2)n1 | –
6.18 | CN(C)CCCNc1nc(NCc2ccc(C(F)(F)F)cc2)nc(NCc2ccc(C(F)(F)F)cc2)n1 | –
5.30 | CN(C)CCCNc1nc(NCc2ccc3c(c2)OCO3)nc(NCc2ccc3c(c2)OCO3)n1 | –
6.26 | NC(N)=NCCCCNc1nc(NCCc2ccc(F)cc2)nc(NCCc2ccc(F)cc2)n1 | –
5.92 | CN1CCCC1CCNc1nc(NCCc2ccc(Cl)cc2)nc(NCCc2ccc(Cl)cc2)n1 (configuration not stated) | –
6.17 | CN(C)CCCNc1nc(NCCc2ccccc2)nc(NCCc2ccccc2)n1 | –
7.00 | CN(C)CCCCCNc1nc(NCCc2ccc(F)cc2)nc(NCCc2ccc(F)cc2)n1 | –
5.79 | CN(C)CCCNc1nc(NCCc2ccc([N+](=O)[O-])cc2)nc(NCCc2ccc([N+](=O)[O-])cc2)n1 | –
7.30 | CN(C)CCCNc1nc(NCCc2ccc(F)cc2)nc(NCCc2ccc(F)cc2)n1 | pIC50 [4]: 5.04; Activity [5]: 37%; Activity [6]: 51%; Activity [3]: inactive; Activity [7]: inactive; pIC50 [8]: 5.12; inhibition [9]: inactive; Activity [10]: Active; Activity [11]: 55%; Ratio IC50 [12]: 150; Ratio IC50 [13]: 150; Activity [14]: 25%
5.19 | CN1CCN(Nc2nc(NCCc3ccc(Cl)cc3)nc(NCCc3ccc(Cl)cc3)n2)CC1 | –
6.08 | CN(C)CCCNc1nc(NCc2ccc(Cl)cc2Cl)nc(NCc2ccc(Cl)cc2Cl)n1 | –
